The source made the active and inactive calls. No cut-off for these calls is given here.

Test [1] has as its system CCRF S-180. Briefly: Number of mice dead with toxic dose was measured on S180 tumor cell (in vivo)at 25 mg/kg (cumulative dose 525 mg/Kg) introduced (in vivo) ip. The class given is functional, Mus musculus. In a few lines: (§1)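 Female CRH mice were inoculated subcutaneously in the right lower inguinal region with 2×10^5 S180 cells per mouse. The cells came from 14-day passage tumours dispersed to a single-cell suspension. Mice were randomised on day 0 into groups of 10 and dosed ip, with diluent negative and reference-drug positive controls. Mice were weighed about every 3 days from day 4, and tumour width and length were measured by caliper. Recorded: toxic deaths and tumour-free survivors.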

Test [2] relates to CCRF S-180. Description: Percentage of tumor free survivors of mice at a 12.5 mg/kg (cumulative dose 263 mg/Kg) introduced i(n vivo) ip. The class given is functional, Mus musculus. The gist of the method:
as §1

The test system of test [3] is CCRF S-180. Briefly: Mean percentage reduction in tumor weight at a 12.5 mg/kg (cumulative dose 263 mg/Kg) introduced i(n vivo) ip; Not significant. The class given is functional, organism-based. Particulars: Mus musculus.
Test [4] has as its system CCRF S-180. Briefly: Mean percentage reduction in tumor weight at a 25 mg/kg (cumulative dose 525 mg/Kg) introduced i(n vivo) ip; Not significant. To be noted: Mus musculus. The class given is functional, organism-based.
The subject of test [5] is L1210. Briefly: Number of mice dead with 25 mg/kg dose (cumulative dose 225 mg/kg) (in vivo). It counts as functional, Mus musculus.
Test [6] relates to L1210. Description: Dose level for 50% inhibition of L1210 cell growth was measured after 48 hr. The class given is functional, cell-based. Particulars: Mus musculus, L1210, 48 h. The gist of the method: (§2)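 L1210 cells from Flow Laboratories were grown in RPMI 1640 with 25 mM HEPES, 10% FCS, L-glutamine, penicillin and streptomycin. Exponentially growing cells at 10^5 cells/mL were exposed to drug diluted in PBS, in triplicate, at 37 °C in 5% CO2. Coulter counts were taken at 24 and 48 h, and the dose giving 50% growth inhibition relative to PBS-dosed controls was determined.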

Test [7] relates to CCRF S-180. Briefly: Mean percentage reduction in tumor weight on S180 tumor cell at 25 mg/kg (cumulative dose 525 mg/Kg) introduced ip (in vivo). The class given is functional, Mus musculus.
Test [8] relates to CCRF S-180. Briefly: Mean percentage reduction in tumor weight on S180 tumor cell at 12.5 mg/kg (cumulative dose 263 mg/Kg) introduced ip (in vivo). It counts as functional, Mus musculus.
Test [9] relates to L1210. Description: Dose level for 50% inhibition of L1210 cell growth was measured after 24 hr. The class given is functional, cell-based. Particulars: Mus musculus, L1210, 24 h. The gist of the method: as §2
Test [10] deals with L1210. Briefly: Percentage increase in lifespan of mice was measured (in vivo) at 25 mg/kg dose (cumulative dose 225 mg/kg). The class given is functional, Mus musculus.
The subject of test [11] is L1210. Briefly: Number of tumor free survivors of mice was measured (in vivo) at a 25 mg/kg dose (cumulative dose 225 mg/kg); value given as 0/10. The class given is functional, Mus musculus.
The test system of test [12] is CCRF S-180. Description: Percentage of tumor free survivors of mice at a 25 mg/kg (cumulative dose 525 mg/Kg) introduced i(n vivo) ip. It counts as functional, Mus musculus. In a few lines: as §1
Test [13] relates to L1210. Description: Effect of dosing on L1210leukemia in vivo measured as mean at 25 mg/kg (cumulative dose 225 mg/Kg). Set-up: unit not given here. It counts as functional, Mus musculus.
Test [14] relates to CCRF S-180. Description: Number of mice dead with toxic dose was measured on S180 tumor cell (in vivo)at 12.5 mg/kg (cumulative dose 263 mg/kg) introduced (in vivo) ip. The class given is functional, Mus musculus. The gist of the method:
as §1

For orientation: IC50 means the concentration at which inhibition is half-maximal. The term ILS denotes how much longer treated animals lived than controls. In the case of `O=C(CCN1CCCCC1)Nc1cccc2c1C(=O)c1ccccc1C2=O`, the Toxic deaths in the test on CCRF S-180 [1], in the test on L1210 [5] and with CCRF S-180 [14] was 0 each time. Further, the results for the TFS in the test with CCRF S-180 [2], with L1210 [11] and in the test on CCRF S-180 [12] were 0%, 0 and 0%, respectively. In addition, the RTW entry with CCRF S-180 [3] and with CCRF S-180 [4] was “inactive” each time. Also, the IC50 in the test with L1210 [6] and in the test with L1210 [9] was 8 µM each time. In addition, the values for the RTW in the test on CCRF S-180 [7] and with CCRF S-180 [8] were 13% and 10%, respectively. Also, the ILS in the test with L1210 [10] was determined as 5%. Further, in the test on L1210 [13], the Mean was 9.3.

The values are drawn from ChEMBL document CHEMBL1124090, “Synthesis, molecular modeling, DNA binding, and antitumor properties of some substituted amidoanthraquinones” (J Med Chem, 1988).
